Columns and labels:
Cytochrome P450 2C19 = Cytochrome P450 2C19 (Homo sapiens, UniProt P33261); test: Inhibition of CYP2C19 at up to 50 uM; format: ADME
[1] = target: Disintegrin and metalloproteinase domain-containing protein 17 (Homo sapiens, UniProt P78536); test: Inhibition of human recombinant TACE after 60 mins by fluorescence plate reader
Summary of the method: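 rh-TACE at 80 ng/mL with 10 μM MCA-Pro-Leu-Ala-Gln-Ala-Val-Dpa-Arg-Ser-Ser-Ser-Arg-NH₂, in 100 mM Tris-HCl pH 7.5, 150 mM NaCl, 10 mM CaCl₂, 0.05% Brij-35. Inhibitor preincubated for 15 min at 25 °C. Fluorescence (ex 325/em 405 nm) read at 60 min. IC50 from three linear-range points; mean of ≥2.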

Interstitial collagenase = target: T1, Interstitial collagenase (Homo sapiens, UniProt P03956); test: Inhibition of human recombinant MMP1 after 60 mins by fluorescence plate reader
T1 sequence (P03956 whole entry): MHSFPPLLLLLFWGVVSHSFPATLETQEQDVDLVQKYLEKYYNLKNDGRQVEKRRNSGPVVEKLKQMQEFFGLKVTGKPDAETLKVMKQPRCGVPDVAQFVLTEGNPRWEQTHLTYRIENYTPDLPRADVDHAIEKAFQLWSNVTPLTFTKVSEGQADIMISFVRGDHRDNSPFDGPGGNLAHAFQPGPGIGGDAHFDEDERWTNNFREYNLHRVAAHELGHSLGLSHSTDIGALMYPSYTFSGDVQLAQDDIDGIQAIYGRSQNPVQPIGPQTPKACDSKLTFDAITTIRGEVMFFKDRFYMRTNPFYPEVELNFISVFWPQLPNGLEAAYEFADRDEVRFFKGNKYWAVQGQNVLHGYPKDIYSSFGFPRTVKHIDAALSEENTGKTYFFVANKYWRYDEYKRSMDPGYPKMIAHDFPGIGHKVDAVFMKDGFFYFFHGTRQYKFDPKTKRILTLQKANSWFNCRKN
Summary of the method: (§1)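 Recombinant human enzyme at 20 ng/mL with 10 μM MOCAc-Lys-Pro-Leu-Gly-Leu-A2pr(Dnp)-Ala-Arg-NH₂, in 100 mM Tris-HCl pH 7.5, 150 mM NaCl, 10 mM CaCl₂, 0.05% Brij-35. Enzyme pretreated with inhibitor for 15 min at 25 °C, then substrate added. Fluorescence (ex 325, em 405 nm) read at 60 min. IC50 taken from three points in the linear range; mean of ≥2 determinations.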

[2] = target: Matrix metalloproteinase-14 (Homo sapiens, UniProt P50281); test: Inhibition of human recombinant MMP14 after 60 mins by fluorescence plate reader; summary of the method: as §1
Cytochrome P450 2C9 = Cytochrome P450 2C9 (Homo sapiens, UniProt P11712); test: Inhibition of CYP2C9 at up to 50 uM; format: ADME
Cytochrome P450 2D6 = Cytochrome P450 2D6 (Homo sapiens, UniProt P10635); test: Inhibition of CYP2D6 at up to 50 uM; format: ADME
Cytochrome P450 2A6 = target: T2, Cytochrome P450 2A6 (Homo sapiens, UniProt P11509); test: Inhibition of CYP2A6 at up to 50 uM; format: ADME
T2 sequence (P11509 whole entry): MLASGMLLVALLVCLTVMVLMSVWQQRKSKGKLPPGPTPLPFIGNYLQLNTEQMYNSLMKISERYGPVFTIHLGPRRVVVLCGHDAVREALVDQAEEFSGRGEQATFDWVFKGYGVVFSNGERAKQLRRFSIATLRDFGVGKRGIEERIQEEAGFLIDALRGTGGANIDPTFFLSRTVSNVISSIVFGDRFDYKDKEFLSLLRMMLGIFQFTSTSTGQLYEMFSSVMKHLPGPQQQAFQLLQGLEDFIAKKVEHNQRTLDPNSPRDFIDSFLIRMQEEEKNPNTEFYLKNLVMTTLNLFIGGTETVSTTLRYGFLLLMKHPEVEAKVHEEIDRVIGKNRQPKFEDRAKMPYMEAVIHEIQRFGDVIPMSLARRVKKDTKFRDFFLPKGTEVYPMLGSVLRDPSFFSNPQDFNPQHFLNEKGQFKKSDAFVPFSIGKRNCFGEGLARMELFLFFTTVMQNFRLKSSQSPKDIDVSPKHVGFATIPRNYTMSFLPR

[3] = Cmax in Sprague-Dawley rat at 10 mg/kg, po; format: ADME, organism-based; parameters: dose 10 mg/kg, route oral; conditions: in vivo
[4] = AUC in Sprague-Dawley rat at 10 mg/kg, po; format: ADME, organism-based; parameters: dose 10 mg/kg, route oral; conditions: plasma
[5] = Oral bioavailability in Sprague-Dawley rat at 10 mg/kg; format: ADME, organism-based; conditions: Sprague-Dawley, in vivo
[6] = target: Matrix metalloproteinase-9 (Homo sapiens, UniProt P14780); test: Inhibition of human recombinant MMP9 after 60 mins by fluorescence plate reader
Summary of the method: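 rh-MMP-9 at 4 ng/mL with 10 μM MOCAc-Pro-Leu-Gly-Leu-A2pr(Dnp)-Ala-Arg-NH₂, in 100 mM Tris-HCl pH 7.5, 150 mM NaCl, 10 mM CaCl₂, 0.05% Brij-35. Enzyme and inhibitor preincubated for 15 min at 25 °C before substrate. Fluorescence (ex 325/em 405 nm) read at 60 min. IC50 from three linear-range points; ≥2 runs averaged.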

Collagenase 3 = Collagenase 3 (Homo sapiens, UniProt P45452); test: Inhibition of human recombinant MMP13 after 60 mins by fluorescence plate reader
Summary of the method: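 rh-MMP-13 at 40 ng/mL with 5 μM 7-MCA-Pro-CHA-Gly-NVal-His-Ala-DPA, in Tris-HCl pH 7.5/NaCl/CaCl₂/0.05% Brij-35. Pretreatment with inhibitor for 15 min at 25 °C, then substrate started the reaction. Fluorescence (ex 325/em 405 nm) read at 60 min. IC50 from three central linear points, averaged over ≥2 determinations.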

Sequence of Matrix metalloproteinase-9 (P14780 whole entry): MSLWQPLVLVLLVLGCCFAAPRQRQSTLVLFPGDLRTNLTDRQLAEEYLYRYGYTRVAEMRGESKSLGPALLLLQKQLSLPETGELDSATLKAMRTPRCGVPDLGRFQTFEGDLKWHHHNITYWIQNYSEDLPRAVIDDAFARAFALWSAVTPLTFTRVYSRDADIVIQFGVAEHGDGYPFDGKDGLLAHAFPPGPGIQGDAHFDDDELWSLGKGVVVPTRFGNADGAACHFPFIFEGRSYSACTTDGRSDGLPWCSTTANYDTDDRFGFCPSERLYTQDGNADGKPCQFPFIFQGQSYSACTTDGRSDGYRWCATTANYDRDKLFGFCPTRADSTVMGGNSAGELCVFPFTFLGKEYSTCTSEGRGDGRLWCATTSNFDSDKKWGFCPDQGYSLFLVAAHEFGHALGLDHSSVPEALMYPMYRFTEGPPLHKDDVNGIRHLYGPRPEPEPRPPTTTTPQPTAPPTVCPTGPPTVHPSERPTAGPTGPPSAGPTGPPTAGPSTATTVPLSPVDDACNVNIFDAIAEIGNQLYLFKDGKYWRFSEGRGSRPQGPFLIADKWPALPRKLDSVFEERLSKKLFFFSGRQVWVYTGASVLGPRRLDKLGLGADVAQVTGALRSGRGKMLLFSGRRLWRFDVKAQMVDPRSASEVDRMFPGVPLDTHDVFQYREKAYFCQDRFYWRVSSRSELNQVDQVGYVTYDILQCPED
Sequence of Cytochrome P450 2C9 (P11712 whole entry): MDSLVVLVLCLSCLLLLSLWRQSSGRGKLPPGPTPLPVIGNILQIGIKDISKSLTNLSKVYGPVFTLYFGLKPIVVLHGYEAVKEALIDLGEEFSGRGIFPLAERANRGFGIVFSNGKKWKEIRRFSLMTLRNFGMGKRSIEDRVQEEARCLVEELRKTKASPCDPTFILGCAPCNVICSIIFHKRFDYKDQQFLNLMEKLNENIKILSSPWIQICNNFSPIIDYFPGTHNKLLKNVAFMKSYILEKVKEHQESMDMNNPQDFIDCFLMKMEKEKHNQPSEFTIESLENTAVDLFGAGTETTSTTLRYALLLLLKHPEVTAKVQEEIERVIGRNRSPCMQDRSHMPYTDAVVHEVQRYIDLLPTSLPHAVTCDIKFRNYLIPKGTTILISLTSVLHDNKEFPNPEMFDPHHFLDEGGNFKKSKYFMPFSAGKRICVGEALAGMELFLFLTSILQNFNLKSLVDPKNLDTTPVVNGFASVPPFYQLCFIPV
Sequence of Disintegrin and metalloproteinase domain-containing protein 17 (P78536 whole entry, the tested form may be a part): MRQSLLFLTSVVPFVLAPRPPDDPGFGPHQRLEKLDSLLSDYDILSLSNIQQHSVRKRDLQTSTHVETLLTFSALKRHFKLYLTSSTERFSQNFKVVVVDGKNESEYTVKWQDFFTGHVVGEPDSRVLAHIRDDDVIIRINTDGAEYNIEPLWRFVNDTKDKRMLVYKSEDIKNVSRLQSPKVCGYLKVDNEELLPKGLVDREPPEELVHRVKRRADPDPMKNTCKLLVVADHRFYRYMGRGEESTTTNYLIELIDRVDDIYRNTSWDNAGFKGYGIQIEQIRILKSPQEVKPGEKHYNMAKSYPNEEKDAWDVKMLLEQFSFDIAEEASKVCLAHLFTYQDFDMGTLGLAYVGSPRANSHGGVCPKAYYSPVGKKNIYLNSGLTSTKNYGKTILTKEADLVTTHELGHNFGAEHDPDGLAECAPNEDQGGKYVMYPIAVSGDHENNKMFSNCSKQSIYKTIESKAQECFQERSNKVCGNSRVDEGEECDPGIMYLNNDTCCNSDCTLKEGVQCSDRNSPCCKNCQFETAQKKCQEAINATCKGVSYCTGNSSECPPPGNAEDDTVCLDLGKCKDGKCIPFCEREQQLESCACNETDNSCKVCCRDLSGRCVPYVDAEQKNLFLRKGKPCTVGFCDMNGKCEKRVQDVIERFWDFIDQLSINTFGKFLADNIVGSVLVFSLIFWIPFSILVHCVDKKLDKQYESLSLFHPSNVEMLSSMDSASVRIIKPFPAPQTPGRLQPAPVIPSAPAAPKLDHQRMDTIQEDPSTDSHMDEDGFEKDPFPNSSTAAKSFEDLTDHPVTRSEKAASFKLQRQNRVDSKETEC
Sequence of Cytochrome P450 2C19 (P33261 whole entry, the tested form may be a part): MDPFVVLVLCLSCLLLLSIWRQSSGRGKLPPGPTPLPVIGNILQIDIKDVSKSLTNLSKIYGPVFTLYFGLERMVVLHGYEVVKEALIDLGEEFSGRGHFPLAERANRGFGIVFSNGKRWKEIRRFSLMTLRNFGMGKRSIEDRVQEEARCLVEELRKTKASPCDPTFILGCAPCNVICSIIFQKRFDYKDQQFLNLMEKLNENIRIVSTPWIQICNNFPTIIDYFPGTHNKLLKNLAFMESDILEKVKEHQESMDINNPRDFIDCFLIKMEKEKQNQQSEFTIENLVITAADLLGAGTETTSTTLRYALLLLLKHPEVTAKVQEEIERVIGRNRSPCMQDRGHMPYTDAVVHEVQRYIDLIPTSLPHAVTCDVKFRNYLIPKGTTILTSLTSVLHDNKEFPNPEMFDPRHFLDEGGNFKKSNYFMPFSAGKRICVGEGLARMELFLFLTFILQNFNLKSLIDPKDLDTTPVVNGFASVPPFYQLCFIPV
Sequence of Cytochrome P450 2D6 (P10635 whole entry): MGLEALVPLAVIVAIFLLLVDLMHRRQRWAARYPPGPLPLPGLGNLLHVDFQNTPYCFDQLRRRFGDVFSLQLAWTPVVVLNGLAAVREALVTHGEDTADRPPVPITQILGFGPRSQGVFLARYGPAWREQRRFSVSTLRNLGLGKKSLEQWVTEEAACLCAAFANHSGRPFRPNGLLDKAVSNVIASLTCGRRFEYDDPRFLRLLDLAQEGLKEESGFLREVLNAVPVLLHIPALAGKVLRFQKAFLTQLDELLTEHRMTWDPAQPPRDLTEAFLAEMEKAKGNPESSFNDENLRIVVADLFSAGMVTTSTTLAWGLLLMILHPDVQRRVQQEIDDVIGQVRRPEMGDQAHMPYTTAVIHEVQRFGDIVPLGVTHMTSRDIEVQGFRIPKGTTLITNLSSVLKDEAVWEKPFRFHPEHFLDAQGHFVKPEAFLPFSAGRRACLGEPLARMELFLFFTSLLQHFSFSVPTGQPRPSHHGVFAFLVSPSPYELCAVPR

inhibition (INH) (Cytochrome P450 2C19): Not Active | IC50 [1]: > 10 µM | IC50 (Interstitial collagenase): > 10 µM | IC50 [2]: > 10 µM | inhibition (INH) (Cytochrome P450 2C9): Not Active | inhibition (INH) (Cytochrome P450 2D6): Not Active | inhibition (INH) (Cytochrome P450 2A6): Not Active | Cmax [3]: 54.1 µM | AUC [4]: 421 µM·h | bioavailability [5]: 103% | IC50 [6]: > 10 µM | IC50 (Collagenase 3): > 10 µM
SMILES: C[C@@H]1[C@](C)(c2ccccc2)[C@]1(NS(=O)(=O)N1CCc2c(nc3cc(F)ccn23)C1)C(=O)O
